Reference: ChEMBL document CHEMBL4342502, “Synthesis and Antichlamydial Activity of Molecules Based on Dysregulators of Cylindrical Proteases” (J Med Chem, 2020)
Active and inactive are the calls of the source. The calls are words filed in the database; no cut-off is given here.

Legend:
[1] = system: Chlamydia trachomatis; assay: Anti-chlamydial activity against Chlamydia trachomatis Serovar LGV-L2 infected in Hep2 cells assessed as inhibition of chlamydial inclusion at 50 ug/ml treated at 8 hrs post infection and measured at 24 hrs post-infection by immunofluorescence assay; type: functional, organism-based
In short: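 HEp-2 cells infected with C. trachomatis serovar L2. Compounds at 50 μg/mL added 8 hpi; inclusion number and size assessed by immunofluorescence at 24 hpi against untreated cells. Cell morphology and viability checked by phase-contrast microscopy.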

[2] = system: Neisseria meningitidis; assay: Antimicrobial activity against Neisseria meningitidis MC58 assessed as bacterial growth inhibition measured after 18 to 20 hrs; type: functional
[3] = system: Haemophilus influenzae; assay: Antimicrobial activity against Haemophilus influenzae H2192 assessed as bacterial growth inhibition measured after 18 to 20 hrs; type: functional
[4] = Toxicity in Drosophila melanogaster assessed as survival rate at 0.25 to 1 mM; details: 1000 µM
In short: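 Drosophila SMART assay using third-instar larvae (72 ± 4 h) from ST and HB crosses. Larvae exposed in hydrated instant mashed-potato medium at 0.25, 0.5 and 1.0 mM final. Vehicle control: water with 1% Tween-80 and 3% ethanol. Survival of treated groups compared statistically with the vehicle control.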

[5] = system: Escherichia coli; assay: Antibacterial activity against Escherichia coli ATCC 25922 assessed as bacterial growth inhibition at 32 ug/ml measured after 16 hrs by broth microdilution method; type: functional, organism-based
[6] = system: Escherichia coli; assay: Antibacterial activity against Escherichia coli K12 assessed as bacterial growth inhibition at 32 ug/ml measured after 16 hrs by broth microdilution method; type: functional, organism-based; details: K-12
In short: (§1)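 Broth microdilution in Mueller Hinton broth, triplicate. Direct colony suspension at 1.5 x 10^8 CFU/mL diluted to ~10^5 CFU/mL. Serial dilutions made from DMSO stocks at 1 mg/mL; vancomycin positive control, blank medium negative control. Incubated 16 h at optimum temperature. MIC is the lowest concentration without visible growth at 600 nm; mean of triplicate determinations.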

[7] = Mutagenicity in Drosophila melanogaster somatic cells assessed as frequency of clone formation in HB crosses at 0.25 to 1 mM by SMART assay; type: ADME; details: 1000 µM
In short: (§2)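 Drosophila SMART wing-spot assay, ST and HB crosses. Third-instar larvae (72 ± 4 h) placed on hydrated instant mashed potato medium containing compound at 0.25, 0.5 or 1.0 mM final. Negative control: water with 1% Tween-80 and 3% ethanol. Statistics by Frei and Würgler two-sided U test, P≤0.05.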

[8] = system: Acinetobacter baumannii; assay: Antibacterial activity against Acinetobacter baumannii ATCC 19606 assessed as bacterial growth inhibition at 32 ug/ml measured after 16 hrs by broth microdilution method; type: functional, organism-based; details: ATCC 19606 = CIP 70.34 = JCM 6841
[9] = system: Cryptococcus neoformans; assay: Antifungal activity against Cryptococcus neoformans var. grubii H99 ATCC […] as fungal growth inhibition at 32 ug/ml measured after 16 hrs by broth microdilution method; type: functional, organism-based; details: var. grubii H99 ATCC 208821
[10] = system: Staphylococcus aureus; assay: Antibacterial activity against Staphylococcus aureus JE2 assessed as bacterial growth inhibition at 32 ug/ml measured after 16 hrs by broth microdilution method; type: functional, organism-based; in short: as §1
[11] = system: Candida albicans; assay: Antifungal activity against Candida albicans ATCC 90028 assessed as fungal growth inhibition at 32 ug/ml measured after 16 hrs by broth microdilution method; type: functional, organism-based
[12] = system: Pseudomonas aeruginosa; assay: Antibacterial activity against Pseudomonas aeruginosa ATCC 27853 assessed as bacterial growth inhibition at 32 ug/ml measured after 16 hrs by broth microdilution method; type: functional, organism-based
[13] = system: Staphylococcus aureus; assay: Antibacterial activity against methicillin-resistant Staphylococcus aureus ATCC 43300 assessed as bacterial growth inhibition at 32 ug/ml measured after 16 hrs by broth microdilution method; type: functional, organism-based
[14] = Mutagenicity in Drosophila melanogaster somatic cells assessed as frequency of clone formation in ST crosses at 0.25 to 1 mM by SMART assay; type: ADME; details: 1000 µM; in short: as §2
[15] = system: Klebsiella pneumoniae; assay: Antibacterial activity against Klebsiella pneumoniae ATCC 700603 assessed as bacterial growth inhibition at 32 ug/ml measured after 16 hrs by broth microdilution method; type: functional, organism-based
[16] = system: HeLa 229; assay: Cytotoxicity against human HeLa 229 cells assessed as cell viability at 50 ug/ml after 24 hrs by CCK-8 assay relative to control; type: cell-based; details: hela 229, 24 h
In short: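 HeLa 229 cells kept in DMEM with 10% FBS and 1% penicillin/streptomycin at 37 °C, 5% CO2. Seeded at 5000 cells/well and dosed next day at 50 μg/mL in triplicate for 24 h, against DMSO-matched controls. CCK-8 reagent added for 2 h, then corrected absorbance read at 450 nm.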

[17] = Hepatic intrinsic clearance in human liver microsomes at 1 ug/ml measured per kg body weight up to 60 mins by LC-MS/MS analysis; type: ADME, Microsome; details: 1 h
[18] = Half life in human liver microsomes at 1 ug/ml measured up to 60 mins by LC-MS/MS analysis; type: ADME, Microsome; details: liver microsomes
In short: (§3)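 Human liver microsomes (1.0 mg/mL protein) in 100 mM phosphate pH 7.4 with 10 mM MgCl2 and 2 mM NADPH, preincubated 10 min at 37 °C. Reaction started with compound at 1 μg/mL. Sampled at 0, 5, 15, 20, 30, 45 and 60 min and quenched in methanol with internal standard. Controls: no NADPH (negative), testosterone (positive). Analysed by LC-MS/MS, triplicate.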

[19] = Stability of compound in mouse pre-heated plasma at 50 uM incubated up to 120 mins by HPLC-ESI/MS analysis; type: ADME, cell-free; details: 2 h
In short: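 Compounds from 2.5 mM DMSO stocks incubated at 50 μM final in mouse plasma diluted to 80% with PBS, preheated, 37 °C, shaking. Sampled at 0, 15, 30, 60, 90 and 120 min and quenched with cold acetonitrile. Centrifuged; supernatant analysed by HPLC-ESI-MS. Peak area reported relative to time zero. Enalapril positive control; triplicate.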

[20] = Intrinsic clearance in human liver microsomes at 1 ug/ml measured per mg protein up to 60 mins by LC-MS/MS analysis; type: ADME, Microsome; details: liver microsomes, read-out: CLH; in short: as §3
[21] = system: Escherichia coli; assay: Antibacterial activity against Escherichia coli K12 assessed as bacterial death up to 256 ug/ml measured after 16 hrs by broth microdilution method; type: functional, organism-based; details: K-12; in short: as §1
[22] = Stability of the compound in simulated gastric fluid at 50 uM and pH 1.2 at 37 degree C measured up to 120 mins by HPLC-ESI/MS analysis; details: simulated gi fluid, pH 1.2, 2 h
[23] = Stability of compound in human liver microsomes at 1 ug/ml measured up to 60 mins in absence of NADPH by LC-MS/MS analysis; type: ADME, Microsome; details: 1 h; in short: as §3
[24] = system: Staphylococcus aureus; assay: Antibacterial activity against Staphylococcus aureus JE2 assessed as bacterial death up to 256 ug/ml measured after 16 hrs by broth microdilution method; type: functional, organism-based; in short: as §1
[25] = system: HaCaT; assay: Cytotoxicity against immortal human HaCaT cells assessed as reduction in cell viability at 50 ug/ml after 24 hrs by CCK-8 assay; type: cell-based
In short: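 HeLa 229 and HaCaT cells in DMEM with 10% FBS and 1% penicillin/streptomycin, 37 °C, 5% CO2, seeded at 5000 cells/well. Next day treated with 50 μg/mL in triplicate, with matching DMSO controls. After 24 h, CCK-8 added for 2 h; corrected absorbance read at 450 nm.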

[26] = system: Chlamydia trachomatis; assay: Anti-chlamydial activity against Chlamydia trachomatis Serovar LGV-L2 infected in Hep2 cells assessed as reduction in chlamydial infectivity by measuring decrease in inclusion forming units at 50 ug/ml treated at 8 hrs post-infection and 24 hrs later re-infecting fresh Hep2 cells monolayer with infected cells and measured at 24 hrs post re-infection by immunofluorescence staining based microscopy analysis; type: functional, organism-based
In short: (§4)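 HEp-2 cells in DMEM with 10% FBS, infected with C. trachomatis L2 at MOI 1. Compounds added 8 hpi in triplicate; DMSO stocks at 50 mg/mL. At 24 hpi lysates collected in sucrose storage medium, frozen at −80 °C, and used to infect fresh HEp-2 monolayers in 10-fold dilutions. After 24 h, stained with goat anti-MOMP and Alexa488 secondary. Inclusions counted in 15 fields at 20x; IFU = mean count per field corrected for dilution.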

[27] = Drug metabolism in human liver microsomes assessed as amount of drug modified at 1 ug/ml […] in presence of NADPH by LC-MS/MS analysis; type: ADME, Microsome; details: read-out: Drug metabolism
[28] = system: Chlamydia trachomatis; assay: Anti-Chlamydial activity against Chlamydia trachomatis Serovar LGV-L2 infected in Hep2 cells assessed as reduction in size and number of chlamydial inclusion at 1 ug/ml treated at 8 hrs post-infection and 24 hrs later re-infecting fresh Hep2 cells monolayer with infected cells and measured at 24 hrs post re-infection by immunofluorescence staining based microscopy analysis; type: functional, organism-based; in short: as §4

Row | SMILES | inhibition [1] | inhibition [5] | inhibition [6] | inhibition [8] | inhibition [9] | inhibition [10] | inhibition [11] | inhibition [12] | inhibition [13] | inhibition [15] | also measured
1 | CC(C)(C(=O)NCCSc1ccccc1Cl)S(=O)(=O)c1ccc(C(F)(F)F)cn1 | Active |  |  |  |  |  |  |  |  |  | Activity [2]: 64 µg/mL; Activity [3]: 32 µg/mL
2 | CC(C)(C(=O)NCCSc1ccc(Cl)cc1)S(=O)(=O)c1ccc(C(F)(F)F)cn1 | inactive | inactive | inactive | inactive | inactive | inactive | inactive | inactive | inactive | inactive | Activity [4]: Non-Toxic; Activity [7]: Non-Toxic; Activity [14]: Non-Toxic; Activity [16]: < 65%
3 | CC(C)(C(=O)N1CCN(c2ccc(Cl)c(Cl)c2)CC1)S(=O)(=O)c1ccc(C(F)(F)F)cn1 | Active | inactive | inactive | inactive | inactive | inactive | inactive | inactive | inactive | inactive | CLH [17]: 874 mL/min/kg; half-life at 1 ug/ml [18]: 6.25 min; Stability [19]: Stable; microsomal CLint at 1 ug/ml [20]: 112 µL/min/mg; Activity [21]: inactive; Stability [22]: Stable; Stability [23]: Stable; Activity [24]: inactive; Activity [25]: Non-Toxic; inhibition [26]: Active; metabolised at 10 min, 1 ug/ml [27]: 90%
4 | C[C@H]1c2cccc(O)c2C(=O)C2=C(O)[C@]3(O)C(=O)C(C(N)=O)=C(O)[C@@H](N(C)C)[C@@H]3[C@@H](O)[C@@H]21 |  |  |  |  |  |  |  |  |  |  | inhibition [28]: Active
